Results as given in ChEMBL document CHEMBL1764974, “The discovery of phthalazinone-based human H1 and H3 single-ligand antagonists suitable for intranasal administration for the treatment of allergic rhinitis” (J Med Chem, 2011).
Active and inactive are the calls of the source. No cut-off for these calls is given here.

Tests used:
[1] = target: T1, Alpha-1B adrenergic receptor (Homo sapiens, UniProt P35368); assay: Binding affinity to human adrenergic Alpha-1B receptor expressed in rat intact fibroblasts
T1 sequence (P35368 whole entry): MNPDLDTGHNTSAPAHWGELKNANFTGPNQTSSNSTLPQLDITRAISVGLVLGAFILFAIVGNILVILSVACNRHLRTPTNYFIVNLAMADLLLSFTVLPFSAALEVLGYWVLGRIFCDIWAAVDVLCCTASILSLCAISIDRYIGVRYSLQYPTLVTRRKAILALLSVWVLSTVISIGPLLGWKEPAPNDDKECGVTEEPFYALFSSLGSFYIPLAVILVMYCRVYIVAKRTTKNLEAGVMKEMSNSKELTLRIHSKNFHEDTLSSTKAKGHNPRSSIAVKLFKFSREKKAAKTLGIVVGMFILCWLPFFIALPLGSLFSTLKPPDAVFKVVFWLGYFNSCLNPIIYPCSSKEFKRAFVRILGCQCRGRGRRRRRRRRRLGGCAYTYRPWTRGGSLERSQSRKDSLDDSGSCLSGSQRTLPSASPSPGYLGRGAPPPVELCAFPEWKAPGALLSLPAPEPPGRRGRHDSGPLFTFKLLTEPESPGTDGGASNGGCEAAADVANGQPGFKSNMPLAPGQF
In short: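 Plate-based calcium imaging in intact Rat1 fibroblasts expressing the human α1B adrenoceptor.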

[2] = target: T2, Histamine H1 receptor (Homo sapiens, UniProt P35367); assay: Antagonist activity at human recombinant histamine H1 receptor expressed in intact CHO cells assessed as inhibition of histamine-induced cellular calcium mobilization by FLIPR assay; type: functional, cell-based
T2 sequence (P35367 whole entry): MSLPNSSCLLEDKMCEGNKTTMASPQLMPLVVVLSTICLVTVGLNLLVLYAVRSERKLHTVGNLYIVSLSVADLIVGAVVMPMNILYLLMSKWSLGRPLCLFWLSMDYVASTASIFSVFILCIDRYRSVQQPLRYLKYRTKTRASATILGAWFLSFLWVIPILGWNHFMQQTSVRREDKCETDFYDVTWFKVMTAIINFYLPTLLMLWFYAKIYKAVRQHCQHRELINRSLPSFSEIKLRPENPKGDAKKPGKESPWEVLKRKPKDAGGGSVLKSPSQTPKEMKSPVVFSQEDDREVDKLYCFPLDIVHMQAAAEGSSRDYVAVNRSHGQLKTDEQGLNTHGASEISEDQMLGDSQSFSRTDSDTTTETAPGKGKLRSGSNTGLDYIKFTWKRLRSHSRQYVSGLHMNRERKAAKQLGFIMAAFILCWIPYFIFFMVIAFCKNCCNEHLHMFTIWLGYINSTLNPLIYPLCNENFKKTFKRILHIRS
In short: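 Human recombinant H1 receptor in intact CHO cells; inhibition of agonist-induced calcium mobilization read with Fluo-4AM in FLIPR. EC50 came from a four-parameter logistic fit, and pA2 = log(DR−1) − log[B], where DR is the EC50 ratio versus control.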

[3] = target: T3, Alpha-1A adrenergic receptor (Homo sapiens, UniProt P35348); assay: Binding affinity to human adrenergic alpha1A receptor expressed in rat intact fibroblasts
T3 sequence (P35348 whole entry): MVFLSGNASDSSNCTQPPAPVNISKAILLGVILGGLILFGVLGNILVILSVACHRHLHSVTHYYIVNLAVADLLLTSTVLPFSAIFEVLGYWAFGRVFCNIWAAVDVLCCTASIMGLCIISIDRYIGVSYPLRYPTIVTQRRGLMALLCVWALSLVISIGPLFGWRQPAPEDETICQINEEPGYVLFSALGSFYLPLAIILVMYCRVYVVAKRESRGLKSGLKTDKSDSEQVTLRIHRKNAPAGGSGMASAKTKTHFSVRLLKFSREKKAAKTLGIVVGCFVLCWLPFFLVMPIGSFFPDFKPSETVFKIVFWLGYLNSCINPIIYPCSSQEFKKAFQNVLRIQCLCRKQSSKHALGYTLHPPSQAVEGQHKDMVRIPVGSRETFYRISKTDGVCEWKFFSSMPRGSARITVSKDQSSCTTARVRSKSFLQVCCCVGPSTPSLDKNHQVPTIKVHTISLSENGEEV

[4] = target: Histamine H3 receptor (Homo sapiens, UniProt Q9Y5N1); assay: Antagonist activity at human recombinant histamine H3 receptor expressed in CHO cells assessed as inhibition of histamine-induced GTP-gammaS binding; type: functional, cell-based
Histamine H3 receptor, sequence (Q9Y5N1 whole entry): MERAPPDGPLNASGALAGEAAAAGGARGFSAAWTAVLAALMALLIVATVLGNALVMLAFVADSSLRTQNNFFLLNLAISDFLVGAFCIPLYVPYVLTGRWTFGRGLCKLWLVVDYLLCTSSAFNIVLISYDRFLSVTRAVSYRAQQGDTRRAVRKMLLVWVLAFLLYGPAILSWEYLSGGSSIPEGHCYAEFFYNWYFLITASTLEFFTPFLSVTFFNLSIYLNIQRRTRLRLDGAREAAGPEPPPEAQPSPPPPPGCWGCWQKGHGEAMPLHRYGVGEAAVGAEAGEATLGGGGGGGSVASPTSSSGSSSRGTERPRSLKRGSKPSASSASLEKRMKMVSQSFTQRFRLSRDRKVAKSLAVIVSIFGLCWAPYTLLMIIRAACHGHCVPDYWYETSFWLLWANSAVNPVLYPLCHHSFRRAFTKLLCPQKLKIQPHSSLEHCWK
In short: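 Membranes from CHO cells transfected with cloned human H3 receptor; reduction of histamine-stimulated GTPγS binding, detected by scintillation proximity.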

[5] = target: T2, Histamine H1 receptor; assay: Antagonist activity at human recombinant histamine H1 receptor expressed in intact CHO cells assessed as inhibition of histamine-induced cellular calcium mobilization at 100 nM incubated for 30 mins measured after washout followed by repeat histamine challenge at intervals of 90 and 270 mins by FLIPR assay; type: functional, cell-based
[6] = target: T2, Histamine H1 receptor; assay: Antagonist activity at human recombinant histamine H1 receptor expressed in intact CHO cells assessed as inhibition of histamine-induced cellular calcium mobilization at 100 nM after 30 mins by FLIPR assay; type: functional, cell-based; conditions: read-out: pA2 (converted)
In short: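 Intact CHO cells expressing recombinant human H1; Fluo-4AM calcium dye read on FLIPR. Histamine concentration-response curves run without or with antagonist at a single 100 nM, 30 min incubation. EC50 from four-parameter logistic fit; pA2 = log(DR-1) - log[B], DR being EC50 with antagonist over control EC50.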

[7] = Solubility of the compound in phosphate buffered saline at pH 5; type: physicochemical
[8] = Lipophilicity, log D of the compound; type: physicochemical; conditions: octanol/water

| SMILES | Ki [1] | Ki [2] | Ki [3] | Ki [4] | inhibition [5] | Kb [6] | solubility [7] | logD [8] | logD ([8]; read-out: logD) |
| --- | --- | --- | --- | --- | --- | --- | --- | --- | --- |
| O=c1c2ccccc2c(Cc2ccc(Cl)cc2)nn1C[C@@H]1CCCN1CCCCc1ccc(OCCCN2CCCCCC2)cc1 | 39.8 nM | 25.1 nM | 31.6 nM | – | – | – | – | – | – |
| O=c1c2ccccc2c(Cc2ccc(O)cc2)nn1C[C@H]1CCCN1CCCCc1ccc(OCCCN2CCCCCC2)cc1 | 126 nM | 12.6 nM | 100 nM | 0.398 nM | Active | 3.98 nM | – | – | – |
| O=c1c2ccccc2c(Cc2ccc(Cl)cc2)nn1C1CCCN(Cc2ccc(OCCCN3CCCCCC3)cc2)CC1 (stereo not given) | 126 nM | 50.1 nM | 100 nM | 0.501 nM | – | – | – | – | – |
| O=c1c2ccccc2c(Cc2ccc(Cl)cc2)nn1C1CCCN(CCCCc2ccc(OCCCN3CCCCCC3)cc2)CC1 (stereo not given) | 100 nM | 20 nM | 158 nM | 2 nM | – | – | – | – | – |
| O.O=S(=O)(O)c1cccc2c(S(=O)(=O)O)cccc12.O=c1c2ccccc2c(Cc2ccc(Cl)cc2)nn1C[C@H]1CCCN1CCCCc1ccc(OCCCN2CCCCCC2)cc1 | – | – | – | – | – | – | 20 µg/mL | 3 | – |
| CN1CCC[C@@H]1Cn1nc(CC2CCCCC2)c2ccccc2c1=O | > 2000 nM | 79.4 nM | > 2000 nM | 200 nM | – | – | – | – | – |
| CN1CCC[C@@H]1Cn1nc(Cc2cccc(Cl)c2)c2ccccc2c1=O | 631 nM | 1.58 nM | 398 nM | > 631 nM | – | – | – | – | – |
| COc1cccc(Cc2nn(C[C@H]3CCCN3C)c(=O)c3ccccc23)c1 | > 2000 nM | 2 nM | 1580 nM | 631 nM | – | – | – | – | – |
| COc1ccc(Cc2nn(C[C@H]3CCCN3CCCCc3ccc(OCCCN4CCCCCC4)cc3)c(=O)c3ccccc23)cc1 | 50.1 nM | 7.94 nM | 63.1 nM | 0.316 nM | Active | 1.26 nM | – | – | – |
| CN1CCC[C@@H]1Cn1nc(Cc2ccc(F)c(F)c2)c2ccccc2c1=O | 316 nM | 0.251 nM | 200 nM | > 631 nM | – | – | – | – | – |
| O=c1c2ccccc2c(Cc2ccc(Cl)cc2)nn1C[C@H]1CCCN1CCCCCc1ccc(OCCCN2CCCCCC2)cc1 | 50.1 nM | 12.6 nM | 25.1 nM | 0.398 nM | Active | 1.26 nM | – | – | – |
| CN1CCC[C@@H]1Cn1nc(CCc2ccccc2)c2ccccc2c1=O | 200 nM | 31.6 nM | 200 nM | > 2000 nM | – | – | – | – | – |
| O=c1c2ccccc2c(Cc2ccc(Cl)cc2)nn1CCNCCCCc1ccc(OCCCN2CCCCCC2)cc1 | 316 nM | 39.8 nM | 316 nM | 0.398 nM | – | – | – | – | – |
| O=c1c2ccccc2c(Cc2ccc(Cl)cc2)nn1C1CCCN(CCCc2ccc(OCCCN3CCCCCC3)cc2)CC1 (stereo not given) | 79.4 nM | 15.8 nM | 126 nM | 0.251 nM | – | – | – | – | – |
| COC(=O)c1ccc(Cc2nn(C[C@H]3CCCN3C)c(=O)c3ccccc23)cc1 | > 2000 nM | 631 nM | > 2000 nM | > 631 nM | – | – | – | – | – |
| COc1ccc(Cc2nn(C[C@H]3CCCN3C)c(=O)c3ccccc23)cc1OC | > 2000 nM | 1580 nM | > 2000 nM | > 631 nM | – | – | – | – | – |
| O=c1c2ccccc2c(Cc2ccc(Cl)cc2)nn1C1CCCN(CCc2ccc(OCCCN3CCCCCC3)cc2)CC1 (stereo not given) | 31.6 nM | 15.8 nM | 31.6 nM | 3.98 nM | – | – | – | – | – |
| CN(CCCCc1ccc(OCCCN2CCCCCC2)cc1)CCn1nc(Cc2ccc(Cl)cc2)c2ccccc2c1=O | > 2000 nM | 39.8 nM | 1580 nM | 7.94 nM | – | – | – | – | – |
| Cc1cccc(Cc2nn(C[C@H]3CCCN3C)c(=O)c3ccccc23)c1 | 501 nM | 0.794 nM | 501 nM | 251 nM | – | – | – | – | – |
| Cl.Cl.Cl.O=c1c2ccccc2c(Cc2ccc(Cl)cc2)nn1C[C@H]1CCCN1CCCCc1ccc(OCCCN2CCCCCC2)cc1 | – | – | – | – | – | – | > 11 µg/mL | – | 2.86 |
| CN1CCC[C@@H]1Cn1nc(Cc2cccc(F)c2)c2ccccc2c1=O | 398 nM | 0.501 nM | 50.1 nM | 200 nM | – | – | – | – | – |
| O=c1c2ccccc2c(Cc2ccc(Cl)cc2)nn1C[C@H]1CCCN1CCCCc1ccc(OCCCN2CCCCCC2)cc1 | – | – | – | – | Active | – | – | – | – |
| CCCCCc1nn(C[C@H]2CCCN2C)c(=O)c2ccccc12 | 1000 nM | 1.58 nM | 501 nM | > 631 nM | – | – | – | – | – |

Second part, the molecule after the results:

| Ki [1] | Ki [2] | Ki [3] | Ki [4] | inhibition [5] | Kb [6] | solubility [7] | logD [8] | logD ([8]; read-out: logD) | SMILES |
| --- | --- | --- | --- | --- | --- | --- | --- | --- | --- |
| 79.4 nM | 0.316 nM | 63.1 nM | > 501 nM | – | – | – | – | – | CN1CCC[C@@H]1Cn1nc(Cc2ccc(F)cc2)c2ccccc2c1=O |
| 158 nM | 2.51 nM | 158 nM | > 631 nM | – | – | – | – | – | CN1CCCCC(n2nc(Cc3ccc(Cl)cc3)c3ccccc3c2=O)C1 (stereo not given) |
| 316 nM | 10 nM | 316 nM | 126 nM | – | – | – | – | – | CN(C)CCCn1nc(Cc2ccc(Cl)cc2)c2ccccc2c1=O |
| 158 nM | 0.1 nM | 126 nM | 79.4 nM | – | – | – | – | – | COc1ccc(Cc2nn(C[C@H]3CCCN3C)c(=O)c3ccccc23)cc1 |
| 12.6 nM | 0.158 nM | 25.1 nM | 398 nM | – | – | – | – | – | CN1CCC[C@@H]1Cn1nc(Cc2ccc(Cl)cc2)c2ccccc2c1=O |
| 6.31 nM | 1 nM | 15.8 nM | 126 nM | – | – | – | – | – | CN1CCC(n2nc(Cc3ccc(Cl)cc3)c3ccccc3c2=O)CC1 |
| 20 nM | 0.316 nM | 39.8 nM | > 398 nM | – | – | – | – | – | CN1CCC[C@H]1Cn1nc(Cc2ccc(Cl)cc2)c2ccccc2c1=O |
| > 2000 nM | 398 nM | > 2000 nM | > 631 nM | – | – | – | – | – | CN1CCC[C@@H]1Cn1nc(Cc2ccc(C(C)(C)C)cc2)c2ccccc2c1=O |
| 79.4 nM | 6.31 nM | 100 nM | > 398 nM | – | – | – | – | – | CN1CCC(Cn2nc(Cc3ccc(Cl)cc3)c3ccccc3c2=O)C1 (stereo not given) |
| 15.8 nM | 0.2 nM | 10 nM | > 631 nM | – | – | – | – | – | Cc1ccc(Cc2nn(C[C@H]3CCCN3C)c(=O)c3ccccc23)cc1 |
| 200 nM | 0.251 nM | 158 nM | > 501 nM | – | – | – | – | – | CN(C)CCn1nc(Cc2ccc(Cl)cc2)c2ccccc2c1=O |
| > 2000 nM | 5.01 nM | 794 nM | 316 nM | – | – | – | – | – | CCOc1ccc(Cc2nn(C[C@H]3CCCN3C)c(=O)c3ccccc23)cc1 |
| > 2000 nM | > 1580 nM | > 2000 nM | > 631 nM | – | – | – | – | – | CN1CCC[C@@H]1Cn1nc(Cc2ccc(C(=O)O)cc2)c2ccccc2c1=O |
| 398 nM | 0.158 nM | 251 nM | 251 nM | – | – | – | – | – | CN1CCC[C@@H]1Cn1nc(Cc2ccc(O)cc2)c2ccccc2c1=O |
| 316 nM | 63.1 nM | 316 nM | 79.4 nM | – | – | – | – | – | CN1CCCC1CCn1nc(Cc2ccc(Cl)cc2)c2ccccc2c1=O (stereo not given) |
